Test results from ChEMBL document CHEMBL5712898, “H3K27me1 is essential for MMP-9-dependent H3N-terminal tail proteolysis during osteoclastogenesis” (Epigenetics Chromatin, 2018).
Active and inactive are the calls of the source. The rule behind the calls is not given here.

Legend:
Osteoclast [1] = assay: Inhibition of EZH1/2 in M-CSF/RANKL-induced OCP cells (unknown origin) assessed as reduction in H3K27me2 level at 2 uM cultured for 0, 1, 3, and 5 days with RANKL by Western blot analysis; settings: Homo sapiens, time 5.0 day
Osteoclast [2] = assay: Inhibition of EZH1/2 in M-CSF/RANKL-induced OCP cells (unknown origin) assessed as reduction in H3K27me3 level at 2 uM cultured for 0, 1, 3, and 5 days with RANKL by Western blot analysis; settings: Homo sapiens, time 5.0 day
Osteoclast [3] = assay: Inhibition of EZH1/2 in M-CSF/RANKL-induced OCP cells (unknown origin) assessed as reduction in H3NT proteolysis at 2 uM cultured for 0, 1, 3, and 5 days with RANKL by Western blot analysis; settings: Homo sapiens, time 5.0 day
[4] = molecular target: Matrix metalloproteinase-9 (Homo sapiens) (UniProt P14780); assay: Inhibition of MMP-9 in M-CSF/RANKL-induced OCP cells (unknown origin) assessed as reduction in H3NT proteolysis at 10 nM cultured for 0, 1, 3, and 5 days with RANKL by Western blot analysis; type: cell-based; settings: Osteoclast, time 5.0 day
Method in brief: (§1)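 Osteoclast precursor cells cultured with 30 ng/ml M-CSF plus 50 ng/ml RANKL for 0, 1, 3 or 5 days, with BIX01294 (1.5 µM) and/or MMP-9 inhibitor I (10 nM) in the medium. Nuclei were isolated in HEPES pH 7.4 sucrose buffer with 0.2% Triton X-100, and chromatin was extracted in EDTA/EGTA buffer. Cleaved H3 was detected as a faster-migrating band on Western blot with H3 C-terminal antibody.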

[5] = molecular target: Matrix metalloproteinase-9 (Homo sapiens) (UniProt P14780); assay: Inhibition of MMP-9 in M-CSF/RANKL-induced OCP cells (unknown origin) assessed as reduction in H3NT proteolysis at 10 nM co-treated with 1.5 uM BIX01294 cultured for 0, 1, 3, and 5 days with RANKL by Western blot analysis; type: cell-based; settings: Osteoclast, time 5.0 day
Method in brief: as §1

[6] = molecular target: Matrix metalloproteinase-9 (Homo sapiens) (UniProt P14780); assay: Inhibition of MMP-9 in M-CSF/RANKL-induced OCP cells (unknown origin) assessed as reduction in TRAP-positive cells at 10 nM co-treated with 1.5 uM BIX01294 cultured for 0, 1, 3, and 5 days with RANKL by light microscopic analysis; type: cell-based; settings: Osteoclast, time 5.0 day
Method in brief: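 OCP cells were differentiated with 30 ng/ml M-CSF and 50 ng/ml RANKL, with media carrying BIX01294 (1.5 µM) and/or MMP-9 inhibitor I (10 nM). On days 0, 1, 3 and 5 cells were formaldehyde-fixed and stained for tartrate-resistant acid phosphatase with an acid phosphatase leukocyte kit. TRAP-positive cells with three or more nuclei were counted as osteoclasts under a light microscope.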

[7] = molecular target: Matrix metalloproteinase-9 (Homo sapiens) (UniProt P14780); assay: Inhibition of MMP-9 in M-CSF/RANKL-induced OCP cells (unknown origin) assessed as reduction in accumulation of G9a in the P region of Nfatc1 gene at 10 nM cultured for 3 days with RANKL by ChIPac-qPCR analysis; type: cell-based; settings: Osteoclast, time 3.0 day
[8] = molecular target: Matrix metalloproteinase-9 (Homo sapiens) (UniProt P14780); assay: Inhibition of MMP-9 in M-CSF/RANKL-induced OCP cells (unknown origin) assessed as reduction in accumulation of G9a in the CR region of Lif gene at 10 nM cultured for 3 days with RANKL by ChIPac-qPCR analysis; type: cell-based; settings: Osteoclast, time 3.0 day
[9] = molecular target: Matrix metalloproteinase-9 (Homo sapiens) (UniProt P14780); assay: Inhibition of MMP-9 in M-CSF/RANKL-induced OCP cells (unknown origin) assessed as reduction in accumulation of G9a in the P and CR region of Xpr1 gene at 10 nM cultured for 3 days with RANKL by ChIPac-qPCR analysis; type: cell-based; settings: Osteoclast, time 3.0 day
[10] = molecular target: Matrix metalloproteinase-9 (Homo sapiens) (UniProt P14780); assay: Inhibition of MMP-9 in M-CSF/RANKL-induced OCP cells (unknown origin) assessed as reduction in accumulation of H3K27me1 in the P region of Nfatc1 gene at 10 nM cultured for 3 days with RANKL by ChIPac-qPCR analysis; type: cell-based; settings: Osteoclast, time 3.0 day
Method in brief: (§2)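 Cells were 3-day RANKL-induced OCP cultures (30 ng/ml M-CSF, 50 ng/ml RANKL) with inhibitor in the medium. Chromatin was fixed with […], acetylated with 20 mM acetic anhydride, and immunoprecipitated; crosslinks were reversed overnight at 65 °C. Occupancy was measured by qPCR at the Nfatc1 promoter, the Lif coding region and the Xpr1 promoter plus coding region. Data are given as mean ± SD.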

[11] = molecular target: Matrix metalloproteinase-9 (Homo sapiens) (UniProt P14780); assay: Inhibition of MMP-9 in M-CSF/RANKL-induced OCP cells (unknown origin) assessed as reduction in accumulation of H3K27me1 in the CR region of Lif gene at 10 nM cultured for 3 days with RANKL by ChIPac-qPCR analysis; type: cell-based; settings: Osteoclast, time 3.0 day
Method in brief: as §2

[12] = molecular target: Matrix metalloproteinase-9 (Homo sapiens) (UniProt P14780); assay: Inhibition of MMP-9 in M-CSF/RANKL-induced OCP cells (unknown origin) assessed as reduction in accumulation of H3K27me1 in the P and CR region of Xpr1 gene at 10 nM cultured for 3 days with RANKL by ChIPac-qPCR analysis; type: cell-based; settings: Osteoclast, time 3.0 day
Method in brief: as §2

[13] = molecular target: Matrix metalloproteinase-9 (Homo sapiens) (UniProt P14780); assay: Inhibition of MMP-9 in M-CSF/RANKL-induced OCP cells (unknown origin) assessed as reduction in Nfatc1 mRNA expression at 10 nM cultured for 3 days with RANKL by RT-qPCR analysis; type: cell-based; settings: Osteoclast, time 3.0 day
Method in brief: (§3)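 OCP cells were induced for 3 days with 30 ng/ml M-CSF and 50 ng/ml RANKL, with BIX01294 (1.5 µM) and/or MMP-9 inhibitor I (10 nM) added to the medium. Nfatc1, Lif and Xpr1 transcripts were quantified by RT-qPCR as fold change. Data are given as mean ± SD.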

[14] = molecular target: Matrix metalloproteinase-9 (Homo sapiens) (UniProt P14780); assay: Inhibition of MMP-9 in M-CSF/RANKL-induced OCP cells (unknown origin) assessed as reduction in Lif mRNA expression at 10 nM cultured for 3 days with RANKL by RT-qPCR analysis; type: cell-based; settings: Osteoclast, time 3.0 day
Method in brief: as §3

[15] = molecular target: Matrix metalloproteinase-9 (Homo sapiens) (UniProt P14780); assay: Inhibition of MMP-9 in M-CSF/RANKL-induced OCP cells (unknown origin) assessed as reduction in Xpr1 mRNA expression at 10 nM cultured for 3 days with RANKL by RT-qPCR analysis; type: cell-based; settings: Osteoclast, time 3.0 day
Method in brief: as §3

[16] = molecular target: Matrix metalloproteinase-9 (Homo sapiens) (UniProt P14780); assay: Inhibition of MMP-9 in M-CSF/RANKL-induced OCP cells (unknown origin) assessed as reduction in Nfatc1 mRNA expression at 10 nM co-treated with BIX01294 cultured for 3 days with RANKL by RT-qPCR analysis; type: cell-based; settings: Osteoclast, time 3.0 day
Method in brief: as §3

[17] = molecular target: Matrix metalloproteinase-9 (Homo sapiens) (UniProt P14780); assay: Inhibition of MMP-9 in M-CSF/RANKL-induced OCP cells (unknown origin) assessed as reduction in Lif mRNA expression at 10 nM co-treated with BIX01294 cultured for 3 days with RANKL by RT-qPCR analysis; type: cell-based; settings: Osteoclast, time 3.0 day
Method in brief: as §3

[18] = molecular target: Matrix metalloproteinase-9 (Homo sapiens) (UniProt P14780); assay: Inhibition of MMP-9 in M-CSF/RANKL-induced OCP cells (unknown origin) assessed as reduction in Xpr1 mRNA expression at 10 nM co-treated with BIX01294 cultured for 3 days with RANKL by RT-qPCR analysis; type: cell-based; settings: Osteoclast, time 3.0 day
Method in brief: as §3

Matrix metalloproteinase-9 (Homo sapiens), sequence (P14780 whole entry): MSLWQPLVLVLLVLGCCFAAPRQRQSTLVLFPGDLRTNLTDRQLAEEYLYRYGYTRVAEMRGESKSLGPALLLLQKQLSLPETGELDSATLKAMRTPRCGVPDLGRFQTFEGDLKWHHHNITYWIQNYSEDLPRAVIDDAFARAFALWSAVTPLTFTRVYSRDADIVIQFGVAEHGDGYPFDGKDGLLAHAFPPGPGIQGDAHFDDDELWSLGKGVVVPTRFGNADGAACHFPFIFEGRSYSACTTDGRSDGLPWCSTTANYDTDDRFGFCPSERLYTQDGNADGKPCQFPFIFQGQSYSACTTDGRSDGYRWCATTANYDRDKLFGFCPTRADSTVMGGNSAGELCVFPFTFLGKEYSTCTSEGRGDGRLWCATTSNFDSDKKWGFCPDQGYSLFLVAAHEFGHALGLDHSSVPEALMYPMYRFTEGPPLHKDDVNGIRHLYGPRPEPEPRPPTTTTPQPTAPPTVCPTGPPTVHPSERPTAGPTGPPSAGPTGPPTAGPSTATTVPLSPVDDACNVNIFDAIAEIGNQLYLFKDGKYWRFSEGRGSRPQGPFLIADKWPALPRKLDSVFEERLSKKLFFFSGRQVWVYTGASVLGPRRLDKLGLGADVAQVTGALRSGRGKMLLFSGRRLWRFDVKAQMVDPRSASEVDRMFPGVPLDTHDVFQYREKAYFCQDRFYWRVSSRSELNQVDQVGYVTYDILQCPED

Row | SMILES | inhibition (Osteoclast [1]) | inhibition (Osteoclast [2]) | inhibition (Osteoclast [3]) | inhibition [4] | inhibition [5] | inhibition [6] | inhibition [7] | inhibition [8] | inhibition [9] | inhibition [10] | inhibition [11] | inhibition [12] | inhibition [13] | inhibition [14] | inhibition [15] | inhibition [16] | inhibition [17] | inhibition [18]
1 | CCCc1cc(C)[nH]c(=O)c1CNC(=O)c1cc(-c2ccc(N3CCN(C(C)C)CC3)nc2)cc2c1cnn2C(C)C | Active | Active | inactive |  |  |  |  |  |  |  |  |  |  |  |  |  |  | 
2 | CCN(CC)Cc1cc(C)c(N(Cc2ccccc2)S(=O)(=O)c2ccc(OC)cc2)c(C(=O)NO)c1 |  |  |  | Active | Active | Active | inactive | inactive | inactive | inactive | inactive | inactive | Active | Active | Active | Active | Active | Active
